In ChEMBL document CHEMBL3856278, “Antitumor Activity of Lankacidin Group Antibiotics Is Due to Microtubule Stabilization via a Paclitaxel-like Mechanism” (J Med Chem, 2016):
Active and inactive are the calls of the source. The calls are words filed in the database; no cut-off is given here.

Tests used:
Sus scrofa [1] = species on record: Sus scrofa; experiment: Destabilization of rhodamine labeled porcine microtubule assessed as appearance of short strands microtubules at 10 uM after 5 mins by upright fluorescence microscopic analysis
T47D [2] = experiment: Destabilization of microtubule network in human T47D cells at 0.5 uM after 2 hrs by DAPI staining-based immunofluorescence assay; assay type: cell-based
Procedure, shortened: (§1)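 T47D cells seeded on coverslips and synchronized. Treated 2 h with drug (colchicine 0.5 μM, paclitaxel 100 nM, lankacidin C 1 mM) against a 1% DMSO control. Stained with anti-tubulin antibody and Alexa Fluor 488 secondary, DNA counterstained with DAPI. Imaged by epifluorescence microscopy with a 63× objective.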

[3] = (§2) Binding affinity to free porcine brain tubulin dimers after 30 mins by fluorescence quenching assay; design: species or system Sus scrofa
Procedure, shortened: (§3)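 Free tubulin dimers (porcine brain tubulin, or recombinant human αI-βI) at 2 μM final in 10 mM sodium phosphate, 10 mM MgCl2, 1 mM GTP, 0.5% DMSO, 250 mM sucrose, pH 7.0. Held on ice 10 min, then ligand added at 5–100 μM final. Incubated 30 min at 25 °C, then rotated 1 h at room temperature. Tryptophan emission read at 310–400 nm with 295 nm excitation. Kd derived by Stern–Volmer fit.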

Sus scrofa [4] = species on record: Sus scrofa; experiment: as §2; procedure, shortened: as §3
[5] = target: Tubulin alpha-1A /beta chains (Homo sapiens) (UniProt Q71U36+P07437); experiment: (§4) Binding affinity to human recombinant tubulin alpha 1A/tubulin beta chain after 30 mins by fluorescence quenching assay; assay type: protein-complex assay; procedure, shortened: as §3
[6] = target: Tubulin alpha-1A /beta chains (Homo sapiens, UniProt P07437+Q71U36); experiment: as §4; assay type: protein-complex assay; procedure, shortened: as §3
Sus scrofa [7] = species on record: Sus scrofa; experiment: Inhibition of porcine tubulin polymerization assessed as decrease in final polymer mass at 10 uM measured every 94 secs
Procedure, shortened: (§5)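 Plate prewarmed to 37 °C; OD340 read at 37 °C every 94 s for 61 cycles with orbital shaking. Runs in triplicate, duplicate for mebendazole; the averaged curve gave phase lengths, Vmax and final polymer mass.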

Sus scrofa [8] = species on record: Sus scrofa; experiment: Inhibition of porcine tubulin polymerization assessed as increase in duration of nucleation phase at 10 uM measured every 94 secs; procedure, shortened: as §5
Sus scrofa [9] = species on record: Sus scrofa; experiment: Inhibition of porcine tubulin polymerization assessed as maximum growth rate at 10 uM measured every 94 secs (reference value: 13 milliOD/min); procedure, shortened: as §5
T47D [10] = experiment: Stabilization of microtubule network in human T47D cells at 100 nM after 2 hrs by DAPI staining-based immunofluorescence assay; assay type: cell-based
Procedure, shortened: (§6)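 T47D cells in RPMI1640 with 2 mM L-glutamine, 10% FBS, 0.01 mg/mL insulin and 1 mM pyruvate were seeded on coverslips, synchronized, then given drug 2 h (1% DMSO solvent control). Anti-tubulin antibody with Alexa Fluor 488 secondary and 0.1 μg/mL DAPI for DNA; epifluorescence at 63×, interphase networks and mitotic spindles scored.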

Sus scrofa [11] = species on record: Sus scrofa; experiment: Induction of porcine tubulin polymerization assessed as increase in final polymer mass at 10 uM measured every 94 secs
Procedure, shortened: (§7)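 Assembly followed at 37 °C by OD340 every 94 s for 61 cycles. Averaged curves from three runs were analysed for nucleation, Vmax and final polymer mass.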

Sus scrofa [12] = species on record: Sus scrofa; experiment: Induction of porcine tubulin polymerization assessed as bypass of nucleation phase at 10 uM measured every 94 secs; procedure, shortened: as §5
Sus scrofa [13] = species on record: Sus scrofa; experiment: Stabilization of rhodamine labeled porcine microtubule assessed as appearance of long strands microtubules at 10 uM after 5 mins by upright fluorescence microscopic analysis
Procedure, shortened: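 Rhodamine-labeled tubulin mixed 1:4 with unlabeled tubulin to 5 mg/mL in G-PEM (12% glycerol, pH 7.0). Polymerized 20 min at 37 °C, then drug added to 10 μM and incubated 5 min more at 37 °C. Diluted to 1.3 mg/mL and imaged immediately by fluorescence microscopy with a 40× oil objective.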

Sus scrofa [14] = species on record: Sus scrofa; experiment: Induction of porcine tubulin polymerization assessed as maximum growth rate at 10 uM measured every 94 secs (reference value: 13 milliOD/min); procedure, shortened: as §7
T47D [15] = experiment: Stabilization of interphase microtubule network in human T47D cells assessed as disruption of mitotic spindles at 100 nM after 2 hrs by DAPI staining-based immunofluorescence assay; assay type: cell-based; procedure, shortened: as §6
T47D [16] = experiment: Stabilization of interphase microtubule network in human T47D cells assessed as disruption of mitotic spindles at 1 mM after 2 hrs by DAPI staining-based immunofluorescence assay; assay type: cell-based; procedure, shortened: as §1
Sus scrofa [17] = species on record: Sus scrofa; experiment: Induction of porcine tubulin polymerization assessed as decrease in duration of nucleation phase at 10 uM measured every 94 secs; procedure, shortened: as §7
[18] = Cytotoxicity against human HeLa cells assessed as decrease in cell viability after 48 hrs by CellTiter-Blue assay; assay type: functional, cell-based
Procedure, shortened: (§8)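 HeLa cells in DMEM with 10% FBS; T47D cells in RPMI1640 with 10% FBS, insulin and pyruvate. Cells seeded at 2000 per well 24 h before treatment. Triplicate wells given increasing drug concentrations in DMSO for 48, 72 or 96 h. Viability read by CellTiter-Blue fluorescence (560ex/590em) after 2–4 h with reagent. Run twice; mean and SEM reported.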

Sus scrofa [19] = species on record: Sus scrofa; experiment: Induction of porcine tubulin polymerization assessed as maximum growth rate at 100 uM measured every 94 secs (reference value: 13 milliOD/min); procedure, shortened: as §7
T47D [20] = experiment: Stabilization of interphase microtubule network in human T47D cells at 1 mM after 2 hrs by DAPI staining-based immunofluorescence assay; assay type: cell-based; procedure, shortened: as §1
[21] = Cytotoxicity against human T47D cells assessed as decrease in cell viability after 48 hrs by CellTiter-Blue assay; assay type: functional, cell-based; procedure, shortened: as §8
[22] = Cytotoxicity against human HeLa cells assessed as decrease in cell viability after 72 hrs by CellTiter-Blue assay; assay type: functional, cell-based; procedure, shortened: as §8
[23] = Inhibition of flutax-2 binding to porcine microtubule assessed as flutax-2 EC50 at 128 uM after 1 hr by fluorescence assay (reference value: 248 +/- 50 nM); design: species or system Sus scrofa
[24] = Cytotoxicity against human T47D cells assessed as decrease in cell viability after 96 hrs by CellTiter-Blue assay; assay type: functional, cell-based; procedure, shortened: as §8
[25] = Binding affinity to paclitaxel binding site of porcine microtubule after 1 hr by Michaelis-Menten plot analysis; design: species or system Sus scrofa; conditions: read-out: Kd(app)
Sus scrofa [26] = species on record: Sus scrofa; experiment: Induction of porcine tubulin polymerization assessed as bypass of nucleation phase at 100 uM measured every 94 secs; procedure, shortened: as §7
Sus scrofa [27] = species on record: Sus scrofa; experiment: Induction of porcine tubulin polymerization assessed as doubling of final polymer mass at 100 uM measured every 94 secs; procedure, shortened: as §7
[28] = Cytotoxicity against human HeLa cells assessed as decrease in cell viability after 96 hrs by CellTiter-Blue assay; assay type: functional, cell-based; procedure, shortened: as §8

Sequence of Tubulin alpha-1A /beta chains (P07437 whole entry, looked up): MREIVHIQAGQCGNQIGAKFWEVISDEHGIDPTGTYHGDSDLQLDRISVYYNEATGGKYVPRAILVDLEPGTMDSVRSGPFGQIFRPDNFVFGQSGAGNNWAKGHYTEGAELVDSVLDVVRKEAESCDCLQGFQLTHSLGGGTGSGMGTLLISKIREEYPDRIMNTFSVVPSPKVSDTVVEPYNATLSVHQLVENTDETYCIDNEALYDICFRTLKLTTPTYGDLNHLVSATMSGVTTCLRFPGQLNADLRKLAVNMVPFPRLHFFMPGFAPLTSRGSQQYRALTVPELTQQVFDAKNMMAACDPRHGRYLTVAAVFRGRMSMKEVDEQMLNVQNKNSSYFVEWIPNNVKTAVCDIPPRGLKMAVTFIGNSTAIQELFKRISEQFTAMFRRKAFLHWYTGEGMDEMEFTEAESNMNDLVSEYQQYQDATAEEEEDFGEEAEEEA
Sequence of Tubulin alpha-1A /beta chains (Q71U36 whole entry, looked up): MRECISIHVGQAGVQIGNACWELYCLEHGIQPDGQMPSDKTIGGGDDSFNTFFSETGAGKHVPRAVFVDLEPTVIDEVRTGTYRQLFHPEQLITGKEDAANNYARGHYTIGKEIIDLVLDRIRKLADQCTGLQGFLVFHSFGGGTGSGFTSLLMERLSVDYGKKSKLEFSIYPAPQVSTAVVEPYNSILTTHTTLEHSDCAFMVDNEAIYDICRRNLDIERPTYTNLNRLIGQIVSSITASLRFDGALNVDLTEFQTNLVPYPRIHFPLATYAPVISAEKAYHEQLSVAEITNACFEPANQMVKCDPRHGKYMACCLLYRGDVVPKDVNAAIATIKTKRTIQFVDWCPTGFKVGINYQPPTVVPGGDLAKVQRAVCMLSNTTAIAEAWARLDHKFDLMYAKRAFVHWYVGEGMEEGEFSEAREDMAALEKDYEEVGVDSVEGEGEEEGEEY
Sequence of Tubulin alpha-1A /beta chains (Homo sapiens) (P07437 whole entry, looked up): as the sequence (P07437 whole entry, looked up) above
Sequence of Tubulin alpha-1A /beta chains (Homo sapiens) (Q71U36 whole entry, looked up): as the sequence (Q71U36 whole entry, looked up) above

SMILES: COc1cc2c(c(OC)c1OC)-c1ccc(OC)c(=O)cc1[C@@H](NC(C)=O)CC2
- Activity (Sus scrofa [1]): Active
- Activity (T47D [2]): Active

SMILES: CC(=O)O[C@@H]1/C=C/C(C)=C/C[C@H](O)/C=C/C(C)=C/[C@@H](NC(=O)C(C)O)[C@]2(C)C(=O)O[C@H](C1)[C@@H](C)C2=O (stereo not given in full)
- Kd [3]: 1100 µM
- Activity (Sus scrofa [4]): Dose-dependent effect
- Activity [5]: Dose-dependent effect
- Kd [6]: 654 µM

SMILES: COC(=O)Nc1nc2cc(C(=O)c3ccccc3)ccc2[nH]1
- inhibition (Sus scrofa [7]): Active
- inhibition (Sus scrofa [8]): Active
- Vmax (milli optical density/minute) (Sus scrofa [9]): 4

SMILES: CC(=O)O[C@H]1C(=O)[C@@]2(C)[C@H]([C@H](OC(=O)c3ccccc3)[C@]3(O)C[C@H](OC(=O)[C@H](O)[C@@H](NC(=O)c4ccccc4)c4ccccc4)C(C)=C1C3(C)C)[C@]1(OC(C)=O)CO[C@@H]1C[C@@H]2O
- Activity (T47D [10]): Active
- Activity (Sus scrofa [11]): Active
- Activity (Sus scrofa [12]): Active
- Activity (Sus scrofa [13]): Active
- Vmax (milli optical density/minute) (Sus scrofa [14]): 21
- Activity (T47D [15]): Active

SMILES: CC(=O)C(=O)N[C@@H]1/C=C(\C)C=C[C@@H](O)C/C=C(C)/C=C/[C@@H](O)C[C@H]2OC(=O)[C@]1(C)C(=O)[C@@H]2C
- Kd [3]: 546 µM
- Activity (Sus scrofa [4]): Dose-dependent effect
- Activity [5]: Dose-dependent effect
- Kd [6]: 1060 µM
- Activity (T47D [16]): Active
- Activity (Sus scrofa [17]): Active
- IC50 [18]: 1080 µM
- Vmax (milli optical density/minute) (Sus scrofa [19]): 35
- Activity (T47D [20]): Active
- Activity (Sus scrofa [11]): Active
- IC50 [21]: 202 µM
- Activity (Sus scrofa [13]): Active
- IC50 [22]: 324 µM
- Vmax (milli optical density/minute) (Sus scrofa [14]): 18
- EC50 [23]: 0.921 µM
- IC50 [24]: 11.1 µM
- Kd [25]: 50 µM
- Activity (Sus scrofa [26]): Active
- Activity (Sus scrofa [27]): Active
- IC50 [28]: 224 µM
